{"source": "ChEMBL document CHEMBL4043093", "about": "“2-Oxo-3, 4-dihydropyrimido[4, 5-d]pyrimidinyl derivatives as new irreversible pan fibroblast growth factor receptor (FGFR) inhibitors” (Eur J Med Chem, 2017)", "key": {"[1]": {"biological_target": "Dual specificity mitogen-activated protein kinase kinase 6 (Homo sapiens) (UniProt P52564)", "assay": "Inhibition of wild-type human partial length MEK6 (K36 to D334 residues) expressed in Escherichia coli BL21 assessed as residual activity at 1000 nM after 30 mins by Kinomescan method relative to control"}, "[2]": {"tested_on": "ALK tyrosine kinase receptor (Homo sapiens), Q9UM73 [L1196M]", "sequence (Q9UM73 whole entry L1196M, looked up, the tested form may be a part)": "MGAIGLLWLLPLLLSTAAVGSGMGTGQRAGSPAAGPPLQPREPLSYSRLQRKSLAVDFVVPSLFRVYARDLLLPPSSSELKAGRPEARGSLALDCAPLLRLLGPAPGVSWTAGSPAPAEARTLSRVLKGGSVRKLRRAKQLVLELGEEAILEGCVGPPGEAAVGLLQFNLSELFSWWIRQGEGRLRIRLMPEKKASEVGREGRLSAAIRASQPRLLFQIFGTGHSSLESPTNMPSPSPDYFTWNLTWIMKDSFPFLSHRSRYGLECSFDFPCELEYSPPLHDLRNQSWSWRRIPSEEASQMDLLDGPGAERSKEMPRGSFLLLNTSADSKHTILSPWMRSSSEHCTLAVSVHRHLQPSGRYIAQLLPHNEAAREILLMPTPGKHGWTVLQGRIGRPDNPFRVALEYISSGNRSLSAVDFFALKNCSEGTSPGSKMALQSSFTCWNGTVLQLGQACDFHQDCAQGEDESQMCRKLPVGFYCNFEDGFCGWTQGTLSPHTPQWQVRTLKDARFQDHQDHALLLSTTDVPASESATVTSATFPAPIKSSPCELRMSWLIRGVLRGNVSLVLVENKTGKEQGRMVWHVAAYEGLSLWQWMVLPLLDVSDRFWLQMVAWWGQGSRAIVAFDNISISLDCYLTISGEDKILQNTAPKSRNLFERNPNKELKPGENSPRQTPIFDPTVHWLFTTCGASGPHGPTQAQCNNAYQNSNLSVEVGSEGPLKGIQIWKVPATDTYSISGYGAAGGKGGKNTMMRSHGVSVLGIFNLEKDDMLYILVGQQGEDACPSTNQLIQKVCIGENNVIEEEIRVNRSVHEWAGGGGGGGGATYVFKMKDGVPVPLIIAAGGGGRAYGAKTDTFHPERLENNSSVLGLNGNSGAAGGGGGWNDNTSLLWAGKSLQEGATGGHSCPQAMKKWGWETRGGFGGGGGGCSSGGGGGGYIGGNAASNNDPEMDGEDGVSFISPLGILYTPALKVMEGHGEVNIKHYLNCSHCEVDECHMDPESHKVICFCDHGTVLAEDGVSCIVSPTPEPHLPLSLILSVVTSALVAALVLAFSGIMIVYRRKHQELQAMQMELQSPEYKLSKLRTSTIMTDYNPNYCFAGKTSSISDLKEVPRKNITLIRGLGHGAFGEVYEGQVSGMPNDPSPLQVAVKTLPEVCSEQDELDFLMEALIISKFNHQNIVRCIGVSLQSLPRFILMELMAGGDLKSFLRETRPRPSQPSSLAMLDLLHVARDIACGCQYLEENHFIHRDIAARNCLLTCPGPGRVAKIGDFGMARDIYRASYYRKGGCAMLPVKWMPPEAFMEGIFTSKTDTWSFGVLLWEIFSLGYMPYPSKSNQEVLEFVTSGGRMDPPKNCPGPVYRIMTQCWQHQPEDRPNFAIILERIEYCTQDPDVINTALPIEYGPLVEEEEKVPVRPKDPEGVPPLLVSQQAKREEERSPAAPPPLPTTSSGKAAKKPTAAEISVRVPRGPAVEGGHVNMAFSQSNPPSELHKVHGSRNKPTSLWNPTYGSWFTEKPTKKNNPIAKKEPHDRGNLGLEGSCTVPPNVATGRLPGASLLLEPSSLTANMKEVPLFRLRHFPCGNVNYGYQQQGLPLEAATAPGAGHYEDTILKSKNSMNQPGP", "assay": "Inhibition of wild-type human partial length ALK L1196M mutant (I1088 to E1409 residues) expressed in HEK293 cells assessed as residual activity at 1000 nM after 30 mins by Kinomescan method relative to control", "type": "cell-based"}, "[3]": {"biological_target": "Serine/threonine-protein kinase 38-like (Homo sapiens) (UniProt Q9Y2H1)", "sequence (Q9Y2H1 2-464 limits assumed)": "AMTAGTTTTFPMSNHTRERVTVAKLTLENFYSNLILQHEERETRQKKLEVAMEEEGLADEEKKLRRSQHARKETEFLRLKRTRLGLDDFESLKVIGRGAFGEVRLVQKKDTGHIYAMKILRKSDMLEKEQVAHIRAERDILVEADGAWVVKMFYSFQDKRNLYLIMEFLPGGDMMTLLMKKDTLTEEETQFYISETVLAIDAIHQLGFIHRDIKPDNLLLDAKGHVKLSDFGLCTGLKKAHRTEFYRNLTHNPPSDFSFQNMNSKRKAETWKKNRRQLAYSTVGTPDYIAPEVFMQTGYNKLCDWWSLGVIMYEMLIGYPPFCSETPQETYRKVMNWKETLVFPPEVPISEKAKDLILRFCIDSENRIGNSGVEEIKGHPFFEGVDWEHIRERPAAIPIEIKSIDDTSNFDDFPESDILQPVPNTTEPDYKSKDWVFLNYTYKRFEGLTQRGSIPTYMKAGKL", "assay": "Inhibition of wild-type human partial length NDR2 (N34 to E447 residues) expressed in Escherichia coli BL21 assessed as residual activity at 1000 nM after 30 mins by Kinomescan method relative to control"}, "[4]": {"biological_target": "MAP/microtubule affinity-regulating kinase 3 (Homo sapiens) (UniProt P27448)", "assay": "Inhibition of wild-type human full length MARK3 (M1 to L729 residues) expressed in Escherichia coli BL21 assessed as residual activity at 1000 nM after 30 mins by Kinomescan method relative to control", "summary_of_the_method": "(§1)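 Single-concentration screen at 1 µM across a 456-kinase KINOMEscan panel. The read-out is Percent Control for each kinase.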"}, "[5]": {"biological_target": "Casein kinase II subunit alpha (Homo sapiens) (UniProt P68400)", "assay": "Inhibition of wild-type human full length CSNK2A1 (M1 to Q391 residues) expressed in HEK293 cells assessed as residual activity at 1000 nM after 30 mins by Kinomescan method relative to control", "type": "cell-based", "summary_of_the_method": "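Single-point screen at a fixed 1 µM, run within a 456-kinase DiscoveRx KINOMEscan panel. Each kinase's read-out is Percent Control, i.e. signal relative to a control without compound. Hits were scored by a Percent Control < 35 cut-off, and an S(35) selectivity score was calculated across the non-mutant kinases.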"}, "[6]": {"biological_target": "Serine/threonine-protein kinase SIK2 (Homo sapiens) (UniProt Q9H0K1)", "sequence (Q9H0K1 whole entry, looked up, the tested form may be a part)": "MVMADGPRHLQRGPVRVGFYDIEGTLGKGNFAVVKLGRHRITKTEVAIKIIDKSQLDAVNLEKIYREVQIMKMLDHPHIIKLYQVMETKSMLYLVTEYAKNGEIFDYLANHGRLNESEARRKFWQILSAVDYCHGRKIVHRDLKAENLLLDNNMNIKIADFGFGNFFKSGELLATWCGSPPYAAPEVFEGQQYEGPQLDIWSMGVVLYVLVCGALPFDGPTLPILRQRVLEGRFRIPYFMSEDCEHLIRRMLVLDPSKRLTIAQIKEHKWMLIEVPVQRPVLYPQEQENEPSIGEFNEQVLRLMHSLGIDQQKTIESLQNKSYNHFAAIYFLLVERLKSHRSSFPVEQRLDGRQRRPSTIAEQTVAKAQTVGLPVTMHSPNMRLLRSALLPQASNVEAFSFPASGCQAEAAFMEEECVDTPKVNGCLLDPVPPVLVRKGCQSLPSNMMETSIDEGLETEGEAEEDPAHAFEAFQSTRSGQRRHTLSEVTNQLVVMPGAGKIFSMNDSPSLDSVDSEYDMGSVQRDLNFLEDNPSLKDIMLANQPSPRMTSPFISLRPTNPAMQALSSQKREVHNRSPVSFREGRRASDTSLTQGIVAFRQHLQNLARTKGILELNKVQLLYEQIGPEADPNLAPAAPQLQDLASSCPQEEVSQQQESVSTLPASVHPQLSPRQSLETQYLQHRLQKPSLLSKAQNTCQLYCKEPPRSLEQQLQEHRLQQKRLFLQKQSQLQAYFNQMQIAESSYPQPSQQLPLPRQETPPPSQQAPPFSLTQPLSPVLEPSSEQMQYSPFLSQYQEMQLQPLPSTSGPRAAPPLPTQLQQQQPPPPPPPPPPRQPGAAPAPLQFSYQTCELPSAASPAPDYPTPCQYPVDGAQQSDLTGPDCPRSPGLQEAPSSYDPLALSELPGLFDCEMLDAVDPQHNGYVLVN", "assay": "Inhibition of wild-type human full length SIK2 (M1 to N926 residues) expressed in Escherichia coli BL21 assessed as residual activity at 1000 nM after 30 mins by Kinomescan method relative to control"}, "[7]": {"biological_target": "Macrophage colony-stimulating factor 1 receptor (Homo sapiens) (UniProt P07333)", "assay": "Inhibition of wild-type human partial length autoinhibited CSF1R (Y538 to S939 residues) expressed in HEK293 cells assessed as residual activity at 1000 nM after 30 mins by Kinomescan method relative to control", "type": "cell-based"}, "[8]": {"tested_on": "Hepatocyte growth factor receptor (Homo sapiens), P08581 [Y1235D]", "assay": "Inhibition of human partial length MET Y1235D mutant (D1010 to S1367 residues) expressed in Escherichia coli BL21 assessed as residual activity at 1000 nM after 30 mins by Kinomescan method relative to control", "summary_of_the_method": "(§2)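 KINOMEscan binding panel of 456 kinases, with the test compound at a single concentration of 1 µM. Read-out is Percent Control.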"}, "[9]": {"biological_target": "Serine/threonine-protein kinase NLK (Homo sapiens) (UniProt Q9UBE8)", "assay": "Inhibition of wild-type human full length NLK (M13 to E527 residues) expressed in Escherichia coli BL21 assessed as residual activity at 1000 nM after 30 mins by Kinomescan method relative to control", "summary_of_the_method": "as §1"}, "[10]": {"biological_target": "Receptor-type tyrosine-protein kinase FLT3 (Homo sapiens) (UniProt P36888)", "assay": "Inhibition of wild-type human partial length FLT3 (V592 to Y969 residues) expressed in Escherichia coli BL21 assessed as residual activity at 1000 nM after 30 mins by Kinomescan method relative to control"}, "[11]": {"biological_target": "Serine/threonine-protein kinase 4 (Homo sapiens) (UniProt Q13043)", "sequence (Q13043 whole entry, the tested form may be a part)": "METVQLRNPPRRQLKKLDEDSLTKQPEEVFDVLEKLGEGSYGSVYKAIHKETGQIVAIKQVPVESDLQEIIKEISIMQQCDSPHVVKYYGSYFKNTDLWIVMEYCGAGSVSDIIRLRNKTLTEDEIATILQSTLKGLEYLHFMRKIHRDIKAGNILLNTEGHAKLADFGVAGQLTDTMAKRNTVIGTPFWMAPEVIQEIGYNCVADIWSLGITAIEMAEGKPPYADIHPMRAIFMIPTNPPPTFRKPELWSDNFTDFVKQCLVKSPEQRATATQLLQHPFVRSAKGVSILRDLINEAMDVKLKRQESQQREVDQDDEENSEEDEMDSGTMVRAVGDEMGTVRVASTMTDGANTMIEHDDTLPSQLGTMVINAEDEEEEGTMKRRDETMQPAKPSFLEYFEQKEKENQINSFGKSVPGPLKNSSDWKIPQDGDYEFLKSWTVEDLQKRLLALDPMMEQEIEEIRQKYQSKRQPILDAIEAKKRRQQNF", "assay": "Inhibition of wild-type human full length MST1 (M1 to F487 residues) expressed in Escherichia coli BL21 assessed as residual activity at 1000 nM after 30 mins by Kinomescan method relative to control", "summary_of_the_method": "as §1"}, "[12]": {"biological_target": "Serine/threonine-protein kinase 3 (Homo sapiens) (UniProt Q13188)", "assay": "Inhibition of wild-type human partial length MST2 (D17 to E318 residues) expressed in Escherichia coli BL21 assessed as residual activity at 1000 nM after 30 mins by Kinomescan method relative to control"}, "[13]": {"biological_target": "Cyclin-dependent kinase 11B (Homo sapiens) (UniProt P21127)", "assay": "Inhibition of wild-type human partial length CDK11 (M1 to N360 residues) expressed in Escherichia coli BL21 assessed as residual activity at 1000 nM after […] by Kinomescan method relative to control"}, "[14]": {"biological_target": "MAP kinase-interacting serine/threonine-protein kinase 2 (Homo sapiens) (UniProt Q9HBH9)", "assay": "Inhibition of wild-type human partial length MKNK2 (G63 to S388 residues) expressed in HEK293 cells assessed as residual activity at 1000 nM after 30 mins by Kinomescan method relative to control", "type": "cell-based"}, "[15]": {"biological_target": "Macrophage-stimulating protein receptor (Homo sapiens) (UniProt Q04912)", "assay": "Inhibition of wild-type human partial length MST1R (I1057 to L1363 residues) expressed in Escherichia coli BL21 assessed as residual activity at 1000 nM after 30 mins by Kinomescan method relative to control"}, "[16]": {"biological_target": "Serine/threonine-protein kinase 17B (Homo sapiens) (UniProt O94768)", "assay": "Inhibition of wild-type human full length DRAK2 (M1 to C372 residues) expressed in Escherichia coli BL21 assessed as residual activity at 1000 nM after 30 mins by Kinomescan method relative to control", "summary_of_the_method": "as §1"}, "[17]": {"biological_target": "Tyrosine-protein kinase HCK (Homo sapiens) (UniProt P08631)", "assay": "Inhibition of wild-type human full length HCK (M22 to P526 residues) expressed in Escherichia coli BL21 assessed as residual activity at 1000 nM after 30 mins by Kinomescan method relative to control", "summary_of_the_method": "as §1"}, "[18]": {"biological_target": "Myosin light chain kinase 2, skeletal/cardiac muscle (Homo sapiens) (UniProt Q9H1R3)", "sequence (Q9H1R3 whole entry, the tested form may be a part)": "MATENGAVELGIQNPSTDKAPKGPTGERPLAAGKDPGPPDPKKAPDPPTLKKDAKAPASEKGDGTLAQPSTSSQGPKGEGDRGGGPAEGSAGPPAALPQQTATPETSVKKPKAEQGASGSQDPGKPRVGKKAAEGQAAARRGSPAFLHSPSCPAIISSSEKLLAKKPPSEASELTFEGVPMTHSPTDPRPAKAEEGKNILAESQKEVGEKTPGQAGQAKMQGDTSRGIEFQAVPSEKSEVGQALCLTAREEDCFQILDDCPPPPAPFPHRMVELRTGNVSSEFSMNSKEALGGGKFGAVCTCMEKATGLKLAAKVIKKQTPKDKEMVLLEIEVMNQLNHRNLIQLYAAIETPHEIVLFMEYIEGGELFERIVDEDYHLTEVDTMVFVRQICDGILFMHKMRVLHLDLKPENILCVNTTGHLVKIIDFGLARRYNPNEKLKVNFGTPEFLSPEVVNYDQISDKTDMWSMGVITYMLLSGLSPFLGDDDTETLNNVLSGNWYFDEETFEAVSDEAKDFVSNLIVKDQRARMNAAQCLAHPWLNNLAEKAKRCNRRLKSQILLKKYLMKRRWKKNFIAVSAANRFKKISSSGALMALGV", "assay": "Inhibition of wild-type human partial length MYLK2 (D258 to K570 residues) expressed in Escherichia coli BL21 assessed as residual activity at 1000 nM after 30 mins by Kinomescan method relative to control"}, "[19]": {"tested_on": "Epidermal growth factor receptor (Homo sapiens), P00533 [UNDEFINED MUTATION]", "assay": "Inhibition of human partial length EGFR L747-T751del/Sins mutant expressed in Escherichia coli BL21 assessed as residual activity at 1000 nM after 30 mins by Kinomescan method relative to control", "summary_of_the_method": "as §2"}, "[20]": {"biological_target": "Muscle, skeletal receptor tyrosine-protein kinase (Homo sapiens) (UniProt O15146)", "sequence (O15146 whole entry, the tested form may be a part)": "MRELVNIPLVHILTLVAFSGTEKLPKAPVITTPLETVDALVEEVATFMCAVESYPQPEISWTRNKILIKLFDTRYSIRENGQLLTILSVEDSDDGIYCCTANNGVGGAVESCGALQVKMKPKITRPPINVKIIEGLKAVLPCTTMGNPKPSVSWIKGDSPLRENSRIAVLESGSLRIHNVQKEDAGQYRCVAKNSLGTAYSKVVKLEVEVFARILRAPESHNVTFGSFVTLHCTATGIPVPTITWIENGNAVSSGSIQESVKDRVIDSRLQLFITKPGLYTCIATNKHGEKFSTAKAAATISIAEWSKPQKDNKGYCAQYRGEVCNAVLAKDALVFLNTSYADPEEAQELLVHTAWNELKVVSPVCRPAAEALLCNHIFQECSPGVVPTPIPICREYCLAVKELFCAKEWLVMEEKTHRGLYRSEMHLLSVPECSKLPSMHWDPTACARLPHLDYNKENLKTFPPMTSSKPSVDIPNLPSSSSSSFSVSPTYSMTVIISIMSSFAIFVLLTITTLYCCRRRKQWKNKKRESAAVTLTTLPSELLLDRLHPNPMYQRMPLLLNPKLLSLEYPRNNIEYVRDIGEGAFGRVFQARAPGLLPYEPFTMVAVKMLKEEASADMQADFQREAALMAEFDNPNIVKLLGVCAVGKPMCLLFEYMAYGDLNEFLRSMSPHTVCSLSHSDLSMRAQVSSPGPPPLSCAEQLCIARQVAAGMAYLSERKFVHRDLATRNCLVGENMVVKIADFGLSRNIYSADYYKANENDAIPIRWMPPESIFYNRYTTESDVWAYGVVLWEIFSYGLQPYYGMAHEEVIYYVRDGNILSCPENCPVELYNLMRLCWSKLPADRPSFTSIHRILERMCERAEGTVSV", "assay": "Inhibition of wild-type human partial length MUSK (M553 to V869 residues) expressed in Escherichia coli BL21 assessed as residual activity at 1000 nM after 30 mins by Kinomescan method relative to control"}, "[21]": {"biological_target": "Protein kinase C theta type (Homo sapiens) (UniProt Q04759)", "assay": "Inhibition of wild-type human partial length PRKCQ (L350 to S706 residues) expressed in Escherichia coli BL21 assessed as residual activity at 1000 nM after 30 mins by Kinomescan method relative to control"}}, "data": [{"smiles": "COc1cc(OC)c(Cl)c(N2Cc3cnc(Nc4ccc(F)cc4)nc3N(C3CCN(C(=O)/C=C/CN(C)C)CC3)C2=O)c1Cl", "values": [{"measurement": "Activity", "setting": "[1]", "value": 92, "unit": "%"}, {"measurement": "Activity", "setting": "[2]", "value": 92, "unit": "%"}, {"measurement": "Activity", "setting": "[3]", "value": 100, "unit": "%"}, {"measurement": "Activity", "setting": "[4]", "value": 99, "unit": "%"}, {"measurement": "Activity", "setting": "[5]", "value": 100, "unit": "%"}, {"measurement": "Activity", "setting": "[6]", "value": 89, "unit": "%"}, {"measurement": "Activity", "setting": "[7]", "value": 74, "unit": "%"}, {"measurement": "Activity", "setting": "[8]", "value": 100, "unit": "%"}, {"measurement": "Activity", "setting": "[9]", "value": 98, "unit": "%"}, {"measurement": "Activity", "setting": "[10]", "value": 96, "unit": "%"}, {"measurement": "Activity", "setting": "[11]", "value": 81, "unit": "%"}, {"measurement": "Activity", "setting": "[12]", "value": 64, "unit": "%"}, {"measurement": "Activity", "setting": "[13]", "value": 79, "unit": "%"}, {"measurement": "Activity", "setting": "[14]", "value": 86, "unit": "%"}, {"measurement": "Activity", "setting": "[15]", "value": 95, "unit": "%"}, {"measurement": "Activity", "setting": "[16]", "value": 99, "unit": "%"}, {"measurement": "Activity", "setting": "[17]", "value": 10, "unit": "%"}, {"measurement": "Activity", "setting": "[18]", "value": 82, "unit": "%"}, {"measurement": "Activity", "setting": "[19]", "value": 95, "unit": "%"}, {"measurement": "Activity", "setting": "[20]", "value": 94, "unit": "%"}, {"measurement": "Activity", "setting": "[21]", "value": 100, "unit": "%"}]}]}
